In assay [1] the test system is Plasmodium falciparum. Briefly: Antimalarial activity against Plasmodium falciparum K1 assessed as parasite growth inhibition after 72 hrs by MSF assay. The settings on record: K1, 72 h. The class given is functional, organism-based. The method in brief:
(§1)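 P. falciparum cultures in RPMI-1640-FBS; DMSO stock 5 mg/ml diluted in medium, duplicate wells; 1.0% parasitized cell suspension at 0.8% parasitemia. Incubated 37 °C, 5% CO2 air mixture, 72 h. Lysis buffer with 2× SYBR Green I added, 1 h at 37 °C. Fluorescence read at 485 ± 20 nm excitation / 530 ± 20 nm emission; IC50 by logit regression.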

The next assay relates to Plasmodium yoelii. Briefly: Antimalarial activity against Plasmodium yoelii infected in erythrocytes assessed as inhibition of beta-hematin formation after 16 hrs by BHIA assay. The class given is functional, cell-free. The gist of the method:
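Plasma from infected animal blood at 50% parasitemia (cardiac puncture into 2.0% citrate, spun 5000 rpm, 10 min, 4 °C). Reaction in 1.0 mL: 100 mM sodium acetate pH 5.1, hemin as substrate, plasma, 1–20 µg compound; controls without compound. Triplicate, 37 °C, 16 h, rotary shaker. Pellet washed, dissolved in 2 N NaOH, absorbance 400 nm; IC50 by nonlinear regression of dose-response.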

Assay [2] in a line: Selectivity index, ratio of CC50 for african green monkey Vero cells to IC50 for Plasmodium falciparum K1. It is filed as functional.
Assay [3] has as its system Plasmodium falciparum. Description: Antimalarial activity against Plasmodium falciparum 3D7 assessed as parasite growth inhibition after 72 hrs by MSF assay. The settings on record: 3D7, 72 h. The class given is functional, organism-based. The method in brief: as §1
A further assay concerns Vero. Description: Cytotoxicity against african green monkey Vero cells assessed as growth inhibition after 24 hrs by MTS assay. The class given is cell-based. The note with it: Chlorocebus sabaeus. The gist of the method: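 Vero cells plated at 20,000 per well in MEM with antibiotics + 10% FBS, allowed to adhere overnight at 37 °C, 5% CO2. Compound dilutions added in MEM + 10% FBS; known toxic compound positive control, DMSO negative control. After 24 h, MTS added, 2 h at 37 °C, absorbance 490 nm; DMSO wells taken as 100% survival.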

Assay [4] is described as follows: Cytotoxicity against mouse bone marrow derived macrophage assessed as growth inhibition after 48 hrs by MTS assay. It is filed as cell-based. The method in brief:
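Macrophages washed, plated at 10^5 cells per well in supplemented DMEM, 37 °C, 5% CO2, medium changed every 3rd day, used after 5 days. Compounds added in antibiotic-free, FBS-supplemented DMEM for 48 h at 37 °C, 5% CO2. MTS added for 2 h, absorbance 490 nm; DMSO wells taken as 100% survival.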

Assay [5] has as its system Mycobacterium tuberculosis. Briefly: Antitubercular activity Mycobacterium tuberculosis H37Rv assessed as growth inhibition after 4 weeks. It is filed as functional. The settings on record: 672 h. The method in brief: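 M. tuberculosis H37Rv from Lowenstein-Jensen culture, harvested in N-saline with 0.05% Tween-80 and made single-cell with glass beads. Working inoculum 2 × 10⁷ cfu/mL spread on drug-containing slanted solid medium. Incubated 37 °C for 4 weeks, watching for colonies. Drug-free tubes as control, isoniazid as reference. MIC taken as the lowest concentration giving complete growth inhibition at this inoculum.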

Results on 27 compounds are retold here after ChEMBL document CHEMBL2331443, “Synthesis and biological evaluation of a new class of 4-aminoquinoline-rhodanine hybrid as potent anti-infective agents” (Eur J Med Chem, 2013).

For orientation: IC50 means the point on the concentration scale where inhibition reaches its midpoint. In general, MIC refers to the smallest concentration in the dilution series that meets the test's criterion for growth inhibition.

Structures are written as SMILES. Converted amounts (≈) assume the structure as drawn.

On to `O=C1/C(=C/c2ccc([N+](=O)[O-])cc2)SC(=S)N1CCCNc1ccnc2cc(Cl)ccc12`, for which the half-inhibitory concentration (IC50) with Plasmodium falciparum [1] was determined as 45.5 nM; in the assay on Plasmodium yoelii, 3.23 µg/mL (≈ 6.66 µM); in the assay on Plasmodium falciparum [3], 23.5 nM. The “Ratio CC50/IC50” value in assay [2] is 180.38.
The corresponding values for `O=C1/C(=C/c2cccc([N+](=O)[O-])c2)SC(=S)N1CCCNc1ccnc2cc(Cl)ccc12` are 50.4 nM, 3.93 µg/mL (≈ 8.1 µM), 96 nM and 106.4.
With `O=C1/C(=C/c2ccc(F)cc2)SC(=S)N1CCCNc1ccnc2cc(Cl)ccc12`, the IC50 in the assay on Plasmodium falciparum [1] worked out at 13.2 nM; in the assay with Plasmodium yoelii, 4.3 µg/mL (≈ 9.39 µM); in the assay on Plasmodium falciparum [3] it was 93.9 nM. Besides, in assay [2], the “Ratio CC50/IC50” value came to 2083.58.
In the same order, the values of `O=C1/C(=C/c2ccc(Cl)cc2)SC(=S)N1CCCNc1ccnc2cc(Cl)ccc12` are 94.2 nM, 3.26 µg/mL (≈ 6.87 µM), 76.5 nM and 442.83.
In the same order, the values of `CN(C)c1ccc(/C=C2\SC(=S)N(CCCNc3ccnc4cc(Cl)ccc34)C2=O)cc1` are 66.2 nM, 6.35 µg/mL (≈ 13.1 µM), 49.3 nM and 4195.05.
For the compound `O=C1/C(=C/c2ccccc2[N+](=O)[O-])SC(=S)N1CCCNc1ccnc2cc(Cl)ccc12`, the half-inhibitory concentration (IC50) in the assay with Plasmodium falciparum [1] was 83.8 nM; in the assay with Vero it was above 100000 nM; in assay [4], 70700 nM; with Plasmodium yoelii it was 3.3 µg/mL (≈ 6.8 µM); in the assay on Plasmodium falciparum [3], 38.2 nM. Also, in assay [2], the “Ratio CC50/IC50” value came out at 639.19. Further, the MIC in assay [5] stood at 6.25 µM (≈ 3.03 µg/mL).
On to `O=C1/C(=C/c2ccccc2)SC(=S)N1CCNc1ccnc2cc(Cl)ccc12`, for which the IC50 in the assay with Plasmodium falciparum [1] turned out to be 104 nM; in the assay on Plasmodium yoelii it was 8.21 µg/mL (≈ 19.3 µM); with Plasmodium falciparum [3] it was 58.7 nM. Also, the “Ratio CC50/IC50” value in assay [2] came to 29.16.
The corresponding values for `CCc1ccc(/C=C2\SC(=S)N(CCNc3ccnc4cc(Cl)ccc34)C2=O)cc1` are 95.7 nM, 6.73 µg/mL (≈ 14.8 µM), 42.7 nM and 17.51.
For `O=C1/C(=C/c2ccccn2)SC(=S)N1CCNc1ccnc2cc(Cl)ccc12`, the IC50 in the assay with Plasmodium falciparum [1] was above 1100 nM; in the assay with Plasmodium yoelii, 16.5 µg/mL (≈ 38.6 µM); in the assay on Plasmodium falciparum [3] it was above 1170 nM.
For `O=C1/C(=C/c2ccc([N+](=O)[O-])cc2)SC(=S)N1CCNc1ccnc2cc(Cl)ccc12`, the half-inhibitory concentration (IC50) with Plasmodium falciparum [1] came out at 840 nM; in the assay on Plasmodium yoelii, 12.8 µg/mL (≈ 27.1 µM); in the assay on Plasmodium falciparum [3] it was 870 nM. In addition, in assay [2], the “Ratio CC50/IC50” value is on record as 56.19.
In the same order, the values of `COc1cc(/C=C2\SC(=S)N(CCNc3ccnc4cc(Cl)ccc34)C2=O)cc(OC)c1OC` are 59.3 nM, 7.31 µg/mL (≈ 14.2 µM), 34.8 nM and 88.79.
In the same order, the values of `O=C1CSC(=S)N1CCNc1ccnc2cc(Cl)ccc12` are 80.1 nM, 4.9 µg/mL (≈ 14.5 µM), 181 nM and 112.54.
The corresponding values for `O=C1CSC(=S)N1CCCNc1ccnc2cc(Cl)ccc12` are 45.1 nM, 8.16 µg/mL (≈ 23.2 µM), 200 nM and 88.3.
Turning to `O=C1CSC(=S)N1CCCCNc1ccnc2cc(Cl)ccc12`, the figures for the 50% inhibitory concentration (IC50) with Plasmodium falciparum [1], in the assay on Plasmodium yoelii and in the assay on Plasmodium falciparum [3] were 58.2 nM, 6.21 µg/mL (≈ 17 µM) and 242 nM, respectively. For the same compound, the “Ratio CC50/IC50” value in assay [2] came to 75.44. Also, the minimum inhibitory concentration (MIC) in assay [5] came out at 12.5 µM (≈ 4.57 µg/mL).
On to `O=C1/C(=C/c2ccccc2)SC(=S)N1CCCCNc1ccnc2cc(Cl)ccc12`, for which the figures for the IC50 in the assay on Plasmodium falciparum [1], in the assay on Plasmodium yoelii and with Plasmodium falciparum [3] were 153 nM, 4.03 µg/mL (≈ 8.88 µM) and 43.5 nM, respectively. For the same compound, in assay [2], the “Ratio CC50/IC50” value amounted to 113.53.
For `CCc1ccc(/C=C2\SC(=S)N(CCCCNc3ccnc4cc(Cl)ccc34)C2=O)cc1`, the half-inhibitory concentration (IC50) in the assay with Plasmodium falciparum [1] came to 144 nM; with Plasmodium yoelii it was 6.21 µg/mL (≈ 12.9 µM); with Plasmodium falciparum [3], 54.5 nM. Further, in assay [2], the “Ratio CC50/IC50” value is recorded as 102.86.
As for `O=C1/C(=C/c2ccncc2)SC(=S)N1CCCCNc1ccnc2cc(Cl)ccc12`, the IC50 is 308 nM in the assay with Plasmodium falciparum [1], 6.3 µg/mL (≈ 13.8 µM) in the assay with Plasmodium yoelii and 93.5 nM with Plasmodium falciparum [3]. Further, in assay [2], the “Ratio CC50/IC50” value is 60.39.
As to `O=C1/C(=C/c2ccco2)SC(=S)N1CCCCNc1ccnc2cc(Cl)ccc12`, the half-inhibitory concentration (IC50) with Plasmodium falciparum [1] is 151 nM; in the assay on Vero, above 100000 nM; in assay [4] it was 70700 nM; in the assay with Plasmodium yoelii, 2.78 µg/mL (≈ 6.26 µM); with Plasmodium falciparum [3] it was 35 nM. The “Ratio CC50/IC50” value in assay [2] turned out to be 92.72. The minimum inhibitory concentration (MIC) in assay [5] is 6.25 µM (≈ 2.77 µg/mL).
Turning to `O=C1/C(=C/c2ccc([N+](=O)[O-])cc2)SC(=S)N1CCCCNc1ccnc2cc(Cl)ccc12`, the IC50 amounted to 88.8 nM in the assay on Plasmodium falciparum [1], 17.3 µg/mL (≈ 34.7 µM) in the assay with Plasmodium yoelii and 40 nM with Plasmodium falciparum [3]. For the same compound, the “Ratio CC50/IC50” value in assay [2] was 3720.88.
The corresponding values for `CN(C)c1ccc(/C=C2\SC(=S)N(CCCCNc3ccnc4cc(Cl)ccc34)C2=O)cc1` are 54.6 nM, 4.23 µg/mL (≈ 8.51 µM), 31 nM and 422.41.
With `COc1cc(/C=C2\SC(=S)N(CCCCNc3ccnc4cc(Cl)ccc34)C2=O)cc(OC)c1OC`, the concentration for half-maximal inhibition (IC50) in the assay with Plasmodium falciparum [1] amounted to 70.1 nM; in the assay with Plasmodium yoelii, 3.93 µg/mL (≈ 7.22 µM); with Plasmodium falciparum [3], 43.1 nM. Also, in assay [2], the “Ratio CC50/IC50” value came to 110.08. For the same compound, in assay [5], the minimum inhibitory concentration (MIC) is 12.5 µM (≈ 6.8 µg/mL).
With `COc1ccc(/C=C2\SC(=S)N(CCCCNc3ccnc4cc(Cl)ccc34)C2=O)c2ccccc12`, the concentration for half-maximal inhibition (IC50) in the assay with Plasmodium falciparum [1] is 284 nM; in the assay on Vero, above 100000 nM; in assay [4], above 100000 nM; with Plasmodium yoelii, 4.05 µg/mL (≈ 7.58 µM); in the assay with Plasmodium falciparum [3], 280 nM. Further, the “Ratio CC50/IC50” value in assay [2] is reported as 356.27. Further, the MIC in assay [5] was 6.25 µM (≈ 3.34 µg/mL).
Turning to `COc1cc(/C=C2\SC(=S)N(CCCNc3ccnc4cc(Cl)ccc34)C2=O)cc(OC)c1OC`, the IC50 came out at 42.2 nM with Plasmodium falciparum [1], 3.33 µg/mL (≈ 6.28 µM) with Plasmodium yoelii and 56 nM in the assay with Plasmodium falciparum [3]. Moreover, in assay [2], the “Ratio CC50/IC50” value was 193.92.
On to `COc1ccc(/C=C2\SC(=S)N(CCCNc3ccnc4cc(Cl)ccc34)C2=O)c2ccccc12`, for which the IC50 with Plasmodium falciparum [1] turned out to be 59.3 nM; with Plasmodium yoelii it was 2.65 µg/mL (≈ 5.1 µM); in the assay with Plasmodium falciparum [3], 90.7 nM. Further, the “Ratio CC50/IC50” value in assay [2] is 64.55.
With `CCN(CC)CCCC(C)Nc1ccnc2cc(Cl)ccc12` (stereo not drawn) [CHLOROQUINE], the IC50 in the assay with Plasmodium yoelii amounted to 4.3 µg/mL (≈ 13.4 µM).
Regarding `NNC(=O)c1ccncc1` [ISONIAZID], the 50% inhibitory concentration (IC50) (in the assay on Vero; in assay [4]) was above 100000 nM throughout. Further, the minimal inhibitory concentration (MIC) in assay [5] worked out at 0.217 µM (≈ 0.0298 µg/mL).
Turning to `CO[C@H]1/C=C/O[C@@]2(C)Oc3c(C)c(O)c4c(O)c(c(/C=N/N5CCN(C)CC5)c(O)c4c3C2=O)NC(=O)/C(C)=C\C=C\[C@H](C)[C@H](O)[C@@H](C)[C@@H](O)[C@@H](C)[C@H](OC(C)=O)[C@@H]1C` [RIFAMPIN], the half-maximal inhibitory concentration (IC50) (in the assay with Vero; in assay [4]) was above 100000 nM in each case. The minimum inhibitory concentration (MIC) in assay [5] came to 0.243 µM (≈ 0.2 µg/mL).
